{"data": "Measurements collected from several papers", "cell line": "K562", "read-out": "cell growth or viability", "note": "Each line is one published result; the experiments were not run side by side."}
{"SMILES": "COc1cccc2c1C(=O)c1c(O)c3c(c(O)c1C2=O)C[C@@](O)(C(=O)CO)C[C@@H]3O[C@H]1C[C@H](N)[C@H](O)[C@H](C)O1", "IC50 [µM]": 0.13}
{"SMILES": "O=c1cc(OCc2cc(-c3ccc(C(F)(F)F)cc3)no2)c2ccccc2o1", "assay": "MTS", "setting": "72 h", "IC50 [µM]": "> 100"}
{"SMILES": "O=C(NO)c1ccc(Cn2cnc3c(Nc4ccc(Cl)cc4)ncnc32)cc1", "assay": "MTT", "setting": "72 h", "IC50 [µM]": 13.8}
{"SMILES": "Cc1sc2c(c1C)C(c1ccc(Cl)cc1)=N[C@@H](CC(=O)NCCCCNC(=O)COc1cccc3c1C(=O)N(C1CCC(=O)NC1=O)C3=O)c1nnc(C)n1-2 (some centres unmarked)", "assay": "CCK-8", "setting": "72 h", "IC50 [µM]": 0.73}
{"SMILES": "c1ccc(-c2cc(CNc3cccc4cccnc34)on2)nc1", "assay": "MTS", "setting": "72 h", "IC50 [µM]": 79.7}
{"SMILES": "COc1ccc(Nc2ncnc3c2ncn3Cc2ccc(C(=O)NO)cc2)cc1", "assay": "MTT", "setting": "72 h", "IC50 [µM]": 3.7}
{"SMILES": "C=CC(C)(C)c1[nH]cnc1/C=C1/NC(=O)[C@H](C(C)C)NC1=O", "assay": "MTT", "IC50 [µM]": 1.77}
{"SMILES": "N/C(=N\\O)c1ccc(-c2cc(CNc3cccc4cccnc34)on2)cc1", "assay": "MTS", "setting": "72 h", "IC50 [µM]": 86.6}
{"SMILES": "CN1CCC(NC2CCc3[nH]c4c(C(N)=O)ccc(-c5ccccc5Cl)c4c3C2)CC1 (centres unmarked)", "setting": "96 h", "IC50 [µM]": 0.0214}
{"SMILES": "CC(C)=CCc1ncc(/C=C2\\NC(=O)[C@H](C(C)C)NC2=O)[nH]1", "assay": "MTT", "IC50 [µM]": "> 15"}
{"SMILES": "O=C(NO)c1ccc(Cn2cnc3c(Nc4ccc(F)c(Cl)c4)ncnc32)cc1", "assay": "MTT", "setting": "72 h", "IC50 [µM]": 7.35}
